High-throughput results from PubChem.
Shown are actives, neighbours in structure and some others; about 2.5% of the full set was active somewhere.
FN deposition inh – inhibitors of fibronectin matrix deposition, primary screen, AH1F cells, Alexa488-fibronectin fluorescence, plate reader | AH1F fibroblasts, overnight | inhibition, % at 12.6 µM | 350,000 tested, 0.086% active | AID 743247, 2014;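 active = mean inhibition across replicates of 30% or more, regardless of how many single replicates reach that level; inconclusive = mean under 30% yet at least half of replicates reach 30%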
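Assay system: AH1F fibroblast monolayer, labelled fibronectin deposition. Amount: 10000 cells per well. Also added: labelled fibronectin 24 nM. Compound: single-point pinned compound. Incubation: cell attachment 1 h, compound and FN exposure overnight. Detection: fluorescence after three HBSS washes, excitation 485 nm, emission 525 nm. Read-out: inhibition of fibronectin deposition signal.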
Env fusion inh – inhibitors of HIV-1 Env-driven cell-cell fusion, primary screen, HeLa-JRFL effector, CEM21 target cells, luciferase; inhibition, % at 12.3 µM; 360,000 tested, 1.1% active; AID 651610, 2012;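 active = mean replicate inhibition score of at least 50 and every replicate individually at or above 50; inconclusive = only one of the two criteria met; inactive = mean below 50 and not all replicates reaching 50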
EWS-Fli inh – EWS/Fli-driven NR0B1 reporter inhibitors, primary screen, A673 cells, NR0B1 luciferase, luminescence, MLPCN library. viability-normalised. inhibition, % at 12.6 µM. 350,000 tested, 0.67% active;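 active = mean inhibition of at least 50% after viability correction, with every replicate also passing that limit; inconclusive = mean reaches 50% but only one of two replicates passes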;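 note: firefly luciferase signal divided by Alamar Blue viability fluorescence both relative to DMSO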
N-glyco inh – increase of ERlucT glycosylation luciferase signal, primary screen, N-linked glycosylation inhibitor project, D54 ERlucT cells, luminescence, set 2; reporter increase, % at 12.5 µM; 360,000 tested, 0.23% active; D54 ERlucT glycosylation luciferase reporter, 24 h; percent of 100 nM tunicamycin response; AID 588692, 2011;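 active = mean luciferase reporter signal, scaled so untreated is 0 and the glycosylation-blocking control 100, at or above a set limit in every replicate; inconclusive = mean reaches the limit but not every replicate does; inactive = mean below the limit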;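 note: luciferase carries N-glycosylation sites so blocking glycosylation raises the light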
PAX8 inh HTS – inhibitors of PAX8-driven TPO luciferase reporter, primary screen, RMG-I cells, single concentration; SteadyGlo, 24 h; inhibition, % at 12.6 µM; 360,000 tested, 1.2% active; AID 652154, 2013;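 active = mean replicate inhibition at least 60% with every replicate also reaching 60%; inconclusive = only one of the two criteria is met; inactive = mean below 60% and not all replicates reaching 60%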;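 note: luciferase light reporting Pax8 driven TPO promoter activity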
AF4-AF9 inh – inhibitors of AF4 peptide binding to AF9, primary screen, biochemical, AlphaScreen, biotin-AF4 peptide, FLAG-AF9, single point | inhibition, % at 10 µM | 350,000 tested, 0.47% active | AID 651704, 2012;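 active = every replicate reaching a set inhibition limit, whatever the replicate mean, cut at about 25% in these data; inconclusive = mean inhibition reaches that limit but some replicates miss it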
Target sequence (P42568 whole entry, looked up): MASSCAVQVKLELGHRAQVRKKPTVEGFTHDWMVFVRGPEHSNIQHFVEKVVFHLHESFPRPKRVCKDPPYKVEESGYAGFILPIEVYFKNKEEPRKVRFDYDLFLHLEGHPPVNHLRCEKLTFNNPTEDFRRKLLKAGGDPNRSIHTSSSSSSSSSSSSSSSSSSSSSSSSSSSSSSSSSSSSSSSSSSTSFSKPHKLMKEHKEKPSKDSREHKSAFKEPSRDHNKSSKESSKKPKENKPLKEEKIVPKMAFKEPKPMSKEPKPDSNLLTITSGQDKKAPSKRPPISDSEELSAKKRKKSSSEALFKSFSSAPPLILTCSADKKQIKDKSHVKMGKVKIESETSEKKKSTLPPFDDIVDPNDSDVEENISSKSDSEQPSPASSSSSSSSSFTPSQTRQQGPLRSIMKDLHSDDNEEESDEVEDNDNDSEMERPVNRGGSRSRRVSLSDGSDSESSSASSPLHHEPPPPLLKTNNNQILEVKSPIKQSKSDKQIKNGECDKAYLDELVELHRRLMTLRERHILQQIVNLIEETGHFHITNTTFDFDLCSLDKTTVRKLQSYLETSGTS
Large screens that a line does not name were inactive; ! = not active in a repeat; [ ] = dose if it differs, or a comment.

O=C1C=CCCN1C(=O)/C=C/c1cccc(Br)c1	EWS-Fli inh 64 (no result: FN deposition inh, N-glyco inh)
C[C@H]1CN([C@@H](C)CO)C(=O)c2cc(NC(=O)Nc3ccc(C(F)(F)F)cc3)ccc2O[C@H]1CN(C)C(=O)NC1CCCCC1	none (no result: FN deposition inh, Env fusion inh, N-glyco inh)
CNC(=O)c1cc(NC(=O)CCn2nc(-c3ccc(C)cc3)c3ccccc3c2=O)ccc1OC	Env fusion inh 62
O=c1[nH]c2c(cnn2-c2ccc(Cl)cc2)c(=O)n1-c1cccc(Cl)c1	Env fusion inh 62.0
C[C@H]1CN([C@@H](C)CO)C(=O)c2cccc(NS(=O)(=O)c3ccc(F)cc3)c2O[C@@H]1CN(C)Cc1ccc(C(F)(F)F)cc1	none (no result: FN deposition inh, N-glyco inh)
O=C(C1CCOCC1)N1CC(=O)N2[C@@H](CO)[C@H](c3ccc(C#Cc4cccc(F)c4)cc3)[C@@H]2C1	none (no result: FN deposition inh, Env fusion inh, N-glyco inh)
Cc1ccc(S(=O)(=O)N(C)C[C@H]2Oc3c(NC(=O)Nc4ccc(F)cc4)cccc3C(=O)N([C@@H](C)CO)C[C@H]2C)cc1	PAX8 inh HTS 78 (no result: FN deposition inh, N-glyco inh)
CC(C)CC#Cc1ccc2c(c1)O[C@@H](CN(C)Cc1ccc3c(c1)OCO3)[C@@H](C)CN([C@@H](C)CO)S2(=O)=O	EWS-Fli inh 58 (no result: N-glyco inh, PAX8 inh HTS)
CCN(CC)CCCNC1=C(Cl)C(=O)c2ccccc2C1=O	EWS-Fli inh 65, PAX8 inh HTS 70
Cc1ccccc1/C=N/NC(=O)Cn1nnc(N)n1	PAX8 inh HTS 65 (no result: Env fusion inh)
Cc1ccccc1CN(c1ccc(C(=O)Nc2ccccc2C(=O)NCc2ccco2)cc1)S(C)(=O)=O	Env fusion inh 61 (no result: EWS-Fli inh, PAX8 inh HTS, AF4-AF9 inh)
COCCCNC(=O)N1c2ccccc2Sc2ccccc21	none
Cc1ccc(S(=O)(=O)N(C)C[C@H]2Oc3ccc(NS(=O)(=O)c4ccc(Cl)cc4)cc3CC(=O)N([C@H](C)CO)C[C@H]2C)cc1	none (no result: FN deposition inh, N-glyco inh)
COc1ccc(NC(=O)Nc2ccc3c(c2)C(=O)N([C@@H](C)CO)C[C@@H](C)[C@H](CN(C)C)OCCCC[C@H](C)O3)cc1	none (no result: FN deposition inh, N-glyco inh)
O=C(N/N=C/c1cc(Cl)ccc1O)c1ccncc1	PAX8 inh HTS 66.2
C[C@H]1CN([C@@H](C)CO)C(=O)c2c(c3ccccc3n2C)-c2ccccc2CO[C@@H]1CN(C)C(=O)Cc1ccccc1	Env fusion inh 58.6[16.7 µM] (no result: N-glyco inh)
N#Cc1ccc(-c2ccc(OCC(=O)Nc3cccnc3)cc2)cc1	Env fusion inh 59 (no result: EWS-Fli inh)
CC(C)C(=O)NC(c1cccc([N+](=O)[O-])c1)c1ccc2cccnc2c1O (stereo not given)	PAX8 inh HTS 77.9, AF4-AF9 inh inconclusive
O=C(NC[C@@H]1CC[C@@H]2[C@@H](CN2Cc2cccc(Cl)c2)O1)C1CC1	none (no result: FN deposition inh, Env fusion inh, N-glyco inh, PAX8 inh HTS)
COc1ccc(/C=N/Nc2nonc2N)c(OC)c1	Env fusion inh 65
CO[C@@H]1CN(C)C(=O)c2ccc(NC(=O)c3ccc(-c4ccccc4)cc3)cc2OC[C@H](C)NC[C@H]1C	none (no result: Env fusion inh, EWS-Fli inh, N-glyco inh)
C[C@@H]1CN([C@@H](C)CO)C(=O)Cc2cc(NC(=O)Cc3cn(C)c4ccccc34)ccc2O[C@H]1CN(C)Cc1ccc(C(F)(F)F)cc1	PAX8 inh HTS 71 (no result: N-glyco inh)
O=C(C[C@H]1CC[C@@H]2[C@H](COC[C@H](O)CN2C(=O)Nc2ccc(Cl)c(Cl)c2)O1)NCc1ccc(Cl)cc1	none (no result: Env fusion inh, N-glyco inh)
CCCn1nnc(NC(=S)NC(=O)c2cccs2)n1	none (no result: EWS-Fli inh, AF4-AF9 inh)
Cc1ccc(S(=O)(=O)Nc2ccc3c(c2)C(=O)N([C@@H](C)CO)C[C@H](C)[C@@H](CN(C)C(=O)NC(C)C)OCCCC[C@@H](C)O3)cc1	none (no result: Env fusion inh, N-glyco inh)
Cc1noc(C)c1NC(=O)N(C)C[C@H]1Oc2ccc(NC(=O)C3CC3)cc2CC(=O)N([C@H](C)CO)C[C@@H]1C	none (no result: FN deposition inh, N-glyco inh, PAX8 inh HTS)
CCSc1nsc(NC(=O)Nc2cccc(F)c2)n1	PAX8 inh HTS 90
Cc1cccc(C(=O)c2cnc3ccccc3c2-c2ccccc2)c1	Env fusion inh 73 (no result: EWS-Fli inh, PAX8 inh HTS, AF4-AF9 inh)
CC1(Cc2ccc(Cl)cc2)C(=O)Nc2ccc(S(=O)(=O)NC3CCCCC3)cc21 (stereo not given)	Env fusion inh 91
O=C(Nc1ccc(N2CCCC2)c(Cl)c1)c1ccco1	none (no result: EWS-Fli inh, PAX8 inh HTS, AF4-AF9 inh)
C[C@@H]1CN([C@@H](C)CO)C(=O)Cc2cc(NC(=O)Cc3cn(C)c4ccccc34)ccc2O[C@H]1CN(C)S(=O)(=O)c1ccc(F)cc1	none (no result: FN deposition inh, N-glyco inh)
COc1ccc(S(=O)(=O)Nc2ccc3c(c2)C(=O)N([C@H](C)CO)C[C@H](C)[C@H](CN(C)Cc2ccc(C(F)(F)F)cc2)OCCCC[C@@H](C)O3)cc1	none (no result: N-glyco inh)
CCS(=O)(=O)N1CC(=O)N2[C@H](CO)[C@@H](c3ccc(-c4ccccc4F)cc3)[C@H]2C1	PAX8 inh HTS 80.7 (no result: Env fusion inh, N-glyco inh)
Cc1ccc(NC(=S)NNc2ncc(C(F)(F)F)cc2Cl)cc1	none (no result: FN deposition inh, EWS-Fli inh, AF4-AF9 inh)
COCCn1nnnc1CN(Cc1cccnc1)Cc1cc2cc(OC)ccc2[nH]c1=O	none (no result: FN deposition inh, Env fusion inh, EWS-Fli inh, PAX8 inh HTS, AF4-AF9 inh)
O=C(Nc1ccccc1)N1CC(=O)N2[C@H](C1)[C@@H](c1ccc(C#CC3CCCC3)cc1)[C@@H]2CO	none (no result: Env fusion inh, N-glyco inh, PAX8 inh HTS)
O=C(C[C@@H]1CC[C@@H]2[C@H](COC[C@H](O)CN2C(=O)c2ccc(F)cc2)O1)NC1Cc2ccccc2C1	none (no result: N-glyco inh)
COC(=O)C[C@@H]1CC[C@H]2[C@H](COc3ccc(NC(=O)c4cc(C)on4)cc3C(=O)N2C)O1	none (no result: Env fusion inh, N-glyco inh)
CCCCC(=O)NC(c1ccc(N(C)C)cc1)c1ccc2cccnc2c1O (stereo not given)	PAX8 inh HTS 86, AF4-AF9 inh 57
C[C@H](CO)N1C[C@H](C)[C@H](CN(C)S(=O)(=O)c2cccc(F)c2)OCc2ccccc2-c2c(n(C)c3ccccc23)C1=O	Env fusion inh 98!, PAX8 inh HTS 104
C[C@@H]1CN([C@H](C)CO)C(=O)Cc2cc(NC(=O)Nc3ccc(C(F)(F)F)cc3)ccc2O[C@H]1CN(C)C(=O)Nc1ccc(C(F)(F)F)cc1	none (no result: FN deposition inh, N-glyco inh)
COc1ccc(S(=O)(=O)N2c3ccccc3OCC2C)cc1 (stereo not given)	EWS-Fli inh 74
CC(C)C(=O)NC(c1ccco1)c1ccc2cccnc2c1O (stereo not given)	none (no result: FN deposition inh, Env fusion inh, EWS-Fli inh, PAX8 inh HTS, AF4-AF9 inh)
CO[C@@H]1CN(C)C(=O)c2ccc(NC(=O)NC3CCCCC3)cc2OC[C@@H](C)N(C(C)=O)C[C@H]1C	none (no result: Env fusion inh, EWS-Fli inh, N-glyco inh, PAX8 inh HTS, AF4-AF9 inh)
CCN(CC)c1ccc(/C=N/Nc2nc3ccccc3[nH]2)cc1	PAX8 inh HTS 81 (no result: EWS-Fli inh, AF4-AF9 inh)
O=C(Nc1ccccc1C(=O)NC(Cc1ccccc1)C(=O)NC1CCCCC1)c1ccccc1 (stereo not given)	Env fusion inh 66 (no result: EWS-Fli inh, AF4-AF9 inh)
COc1ccc(/C=N/Nc2nncc3ccccc23)cc1	EWS-Fli inh 67 (no result: FN deposition inh)
